Measured values reported in ChEMBL document CHEMBL1130025, “Dihydro(alkylthio)(naphthylmethyl)oxopyrimidines: novel non-nucleoside reverse transcriptase inhibitors of the S-DABO series” (J Med Chem, 1997).

Columns and labels:
[1] = test system: C8166; experiment: Ability to inhibit HIV-2 multiplication in acutely infected C8166 cells; format: functional, cell-based; details: Homo sapiens
How it was run: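 C8166 cells (1×10^4 per well) in RPMI 1640 with 10% FCS were infected with 1000 CCID50 of HIV-2 ROD, alongside serial compound dilutions from DMSO stock. After 5 days at 37 °C, viable cells were counted by MTT. EC50 is the dose giving 50% protection from virus-induced cytopathicity. Data are means of three experiments.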

[2] = test system: H9; experiment: Ability to inhibit HIV-1 multiplication in chronically infected H9/IIIB cells; format: functional, cell-based; details: Homo sapiens
How it was run: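 Value taken as compound dose lowering infectious HIV-1 titer by 1 log in chronically infected H9/IIIB cells. Titer was read in C8166 cells by limiting dilution (1:2, 4 replica wells per dilution), with light-microscope scoring of cytopathicity after 4 days, expressed as CCID50/mL. Data are means of three separate experiments.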

[3] = test system: MT4; experiment: Dose required to reduce the viability of mock-infected cells by 50%; format: functional; details: Homo sapiens
How it was run: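 Mock-infected MT-4 cells (1×10^4 per well) were exposed to compound dilutions in parallel with the antiviral assay. After 4 days at 37 °C, viability was measured by MTT. CC50 is the dose reducing viable cell number by 50%.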

[4] = test system: MT4; experiment: Inhibitory activity against resistant HIV-1 strain MC639r was determined.; format: functional, cell-based; details: Homo sapiens
[5] = test system: MT4; experiment: Inhibitory activity against resistant HIV-1 strain NevR was determined.; format: functional, cell-based; details: Homo sapiens
[6] = test system: Human immunodeficiency virus type 1; experiment: Selectivity index is the ratio of CC50 to EC50; details: Human immunodeficiency virus 1
[7] = test system: MT4; experiment: Dose required to achieve 50% protection of MT-4 cells from the HIV-1 induced cytopathogenicity in HIV-1 infected MT-4 cells; details: Homo sapiens
[8] = target: Human immunodeficiency virus type 1 reverse transcriptase (Human immunodeficiency virus 1, UniProt Q72547); experiment: Compound concentration required to inhibit the HIV-1 recombinant Reverse transcriptase (rRT) activity by 50%.

CCC(C)Sc1nc(O)c(C)c(Cc2ccc3ccccc3c2)n1 (stereo unspecified) was tested, and the EC50 [1] was over 100 µM, the EC50 [2] was over 100 µM and the CC50 [3] was 80 µM. For the same molecule, the EC50 [4] was 17.8 µM, the EC50 [5] was over 100 µM and the Ratio [6] was 47. The EC50 [7] was 1.7 µM.

In the case of CCC(C)Sc1nc(Cc2ccc3ccccc3c2)c(C)c(=O)[nH]1 (stereo unspecified), the IC50 [8] is reported as 29.7 µM.

Work on Cc1c(Cc2cccc3ccccc23)nc(SC2CCCC2)[nH]c1=O yielded an IC50 [8] of 45 µM.

Oc1cc(CCc2ccccc2)nc(SC2CCCCC2)n1 gave a CC50 [3] of 133 µM, a Ratio [6] of 1.9 and an EC50 [7] of 68 µM.

Cc1c(O)nc(SC2CCCC2)nc1Cc1ccc2ccccc2c1 was tested, and the CC50 [3] was over 300 µM, the Ratio [6] was over 20 and the EC50 [7] was 15 µM.

Cc1c(O)nc(SC2CCCC2)nc1Cc1cccc2ccccc12 showed an EC50 [1] of over 100 µM, an EC50 [2] of over 100 µM and a CC50 [3] of over 300 µM. For the same molecule, the EC50 [4] was 16.2 µM, the EC50 [5] was over 100 µM and the Ratio [6] was over 50. It also gave an EC50 [7] of 6 µM.

Oc1cc(COc2ccccc2)nc(SC2CCCC2)n1 was tested, and the CC50 [3] was over 300 µM, the Ratio [6] was over 2 and the EC50 [7] was 148 µM.

Cc1ccnc2c1NC(=O)c1cccnc1N2C1CC1 [NEVIRAPINE] was tested, and the EC50 [1] was over 100 µM, the EC50 [2] was over 100 µM and the CC50 [3] was over 300 µM. It also gave an EC50 [4] of 0.31 µM, an EC50 [5] of over 100 µM and an EC50 [7] of 0.25 µM.

Work on CCC(C)Sc1nc(O)cc(Cc2ccc3ccccc3c2)n1 (stereo unspecified) yielded an EC50 [1] of over 100 µM, an EC50 [2] of over 100 µM and a CC50 [3] of 40 µM. It also gave an EC50 [4] of 4.1 µM, an EC50 [5] of over 100 µM and an IC50 [8] of 7.4 µM. It also gave a Ratio [6] of 14 and an EC50 [7] of 2.8 µM.

For CCC(C)Sc1nc(Cc2cccc3ccccc23)c(C)c(=O)[nH]1 (stereo unspecified), the IC50 [8] was 22.5 µM.

In the case of Cc1c(O)nc(SC2CCCCC2)nc1Cc1ccc2ccccc2c1, the CC50 [3] is reported as over 300 µM, the Ratio [6] is reported as over 2.4 and the EC50 [7] is reported as 125 µM.

CCC(C)Sc1nc(O)c(C)c(CCc2ccccc2)n1 (stereo unspecified) showed a CC50 [3] of 105 µM, a Ratio [6] of 6 and an EC50 [7] of 18 µM.

In the case of Oc1cc(Cc2cccc3ccccc23)nc(SC2CCCCC2)n1, the CC50 [3] is reported as over 300 µM, the Ratio [6] is reported as over 96 and the EC50 [7] is reported as 3.1 µM.

CC(C)Sc1nc(O)cc(Cc2cccc3ccccc23)n1 was tested, and the CC50 [3] was over 300 µM, the Ratio [6] was over 300 and the EC50 [7] was 1 µM.

In the case of CCC(CC)Sc1nc(O)cc(Cc2cccc3ccccc23)n1, the CC50 [3] is reported as 200 µM, the Ratio [6] is reported as 50 and the EC50 [7] is reported as 4 µM.

With Cc1c(O)nc(SC2CCCC2)nc1COc1ccccc1 the CC50 [3] was over 300 µM, the Ratio [6] was over 13 and the EC50 [7] was 24 µM.

With Oc1cc(CSc2ccccc2)nc(SC2CCCC2)n1 the CC50 [3] was 300 µM, the Ratio [6] was 4.5 and the EC50 [7] was 66 µM.

Molecule CCC(C)Sc1nc(O)c(C)c(Cc2cccc3ccccc23)n1 (stereo unspecified) has an EC50 [1] of over 100 µM, an EC50 [2] of over 100 µM and a CC50 [3] of over 300 µM. For the same molecule, the EC50 [4] was 6 µM, the EC50 [5] was over 100 µM and the Ratio [6] was over 300. For the same molecule, the EC50 [7] was 1 µM.

Cc1cccc(Cc2nc(SC3CCCCC3)nc(O)c2C)c1 was tested, and the EC50 [1] was over 100 µM, the EC50 [2] was over 100 µM and the CC50 [3] was over 300 µM. The EC50 [4] was over 100 µM, the EC50 [5] was over 100 µM and the IC50 [8] was 0.9 µM. The Ratio [6] was over 500.

With Cc1c(O)nc(SC2CCCCC2)nc1CCc1ccccc1 the CC50 [3] was over 300 µM, the Ratio [6] was over 11 and the EC50 [7] was 27 µM.

Work on CCC(C)Sc1nc(COc2ccccc2)c(C)c(=O)[nH]1 (stereo unspecified) yielded an IC50 [8] of over 100 µM.

Molecule Cc1c(O)nc(SC2CCCCC2)nc1COc1ccccc1 has a CC50 [3] of over 300 µM, a Ratio [6] of over 14 and an EC50 [7] of 22 µM.

Cc1c(O)nc(SC2CCCCC2)nc1Cc1cccc2ccccc12 showed a CC50 [3] of over 300 µM, a Ratio [6] of over 4.7 and an EC50 [7] of 63 µM.

Molecule CCC(C)Sc1nc(O)cc(CCc2ccccc2)n1 (stereo unspecified) has a CC50 [3] of 180 µM, a Ratio [6] of 1.4 and an EC50 [7] of 125 µM.

Molecule O=c1cc(Cc2cccc3ccccc23)nc(SC2CCCC2)[nH]1 has an IC50 [8] of 48.7 µM.

With Cc1c(O)nc(SC2CCCCC2)nc1CSc1ccccc1 the CC50 [3] was over 300 µM, the Ratio [6] was over 2 and the EC50 [7] was 150 µM.

CCC(C)Sc1nc(O)cc(CSc2ccccc2)n1 (stereo unspecified) was tested, and the CC50 [3] was 288 µM, the Ratio [6] was 5.4 and the EC50 [7] was 53 µM.

Cc1c(O)nc(SC2CCCC2)nc1CCc1ccccc1 was tested, and the CC50 [3] was over 300 µM, the Ratio [6] was over 16 and the EC50 [7] was 19 µM.

Oc1cc(Cc2cccc3ccccc23)nc(SCc2ccccc2)n1 was tested, and the CC50 [3] was over 300 µM, the Ratio [6] was over 24 and the EC50 [7] was 12.6 µM.
